Laboratory results published in ChEMBL document CHEMBL5058577, “EUbOPEN Chemogenomics Library 2 (Multiplex)” (2022).

System: HEK-293T
Assay: Multiplex assay against HEK293T
Type: toxicity, cell-based
Conditions: human
Method in brief: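 Per cents of healthy-nucleus cells form the tubulin, mitochondrial-mass and membrane-permeability phenotype values. Live cells were stained at seeding with Hoechst33342, BioTracker Green Microtubule Cytoskeleton Dye, MitoTracker Red and Annexin V Alexa Fluor 680. After compound addition they were imaged on a CQ1 microscope at 37°C and 5% CO2, and CellPathfinder machine-learning gating split them into Hoechst high-intensity objects or normal cells, normal cells into healthy, pyknosed or fragmented nuclei, and pyknosed cells into mitotic or apoptotic.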

[1] = 12 h, 1 µM, compound concentration 1 uM, replicate 1
[2] = 12 h, 1 µM, compound concentration 1 uM, replicate 2
[3] = 12 h, 10 µM, compound concentration 10 uM, replicate 1
[4] = 12 h, 10 µM, compound concentration 10 uM, replicate 2
[5] = 24 h, 1 µM, compound concentration 1 uM, replicate 1
[6] = 24 h, 1 µM, compound concentration 1 uM, replicate 2
[7] = 24 h, 10 µM, compound concentration 10 uM, replicate 1
[8] = 24 h, 10 µM, compound concentration 10 uM, replicate 2
[9] = 48 h, 1 µM, compound concentration 1 uM, replicate 1
[10] = 48 h, 1 µM, compound concentration 1 uM, replicate 2
[11] = 48 h, 10 µM, compound concentration 10 uM, replicate 1
[12] = 48 h, 10 µM, compound concentration 10 uM, replicate 2

CSc1ccccc1N1CCN(CCCCCC(=O)NC2CCCc3ccccc32)CC1.Cl (configuration not stated)
Population Apoptotic (%) [1]: 45%
Population Fragmented Nuclei (%) [1]: 6%
Population Healthy Nuclei (%) [1]: 74%
Population Hoechst High Intensity Objects (%) [1]: 8%
Population Membrane Permeable-Phenotype (%) [1]: 0%
Population Mitochondria Different-Phenotype (%) [1]: 68%
Population Mitotic Cells (%) [1]: 54%
Population Normal (%) [1]: 91%
Population Pyknosed Nuclei (%) [1]: 18%
Population Tubulin-Different-Phenotype (%) [1]: 59%
Total Cell Count [1]: 391
Population Hoechst High Intensity Objects (%) [2]: 12%
Population Mitochondria Different-Phenotype (%) [2]: 75%
Population Normal (%) [2]: 87%
Population Pyknosed Nuclei (%) [2]: 19%
Population Tubulin-Different-Phenotype (%) [2]: 43%
Total Cell Count [2]: 322
Population Apoptotic (%) [3]: 80%
Population Fragmented Nuclei (%) [3]: 8%
Population Healthy Nuclei (%) [3]: 68%
Population Hoechst High Intensity Objects (%) [3]: 15%
Population Membrane Permeable-Phenotype (%) [3]: 0%
Population Mitochondria Different-Phenotype (%) [3]: 97%
Population Mitotic Cells (%) [3]: 20%
Population Normal (%) [3]: 84%
Population Pyknosed Nuclei (%) [3]: 22%
Population Tubulin-Different-Phenotype (%) [3]: 59%
Total Cell Count [3]: 316
Population Apoptotic (%) [4]: 79%
Population Fragmented Nuclei (%) [4]: 5%
Population Healthy Nuclei (%) [4]: 74%
Population Hoechst High Intensity Objects (%) [4]: 16%
Population Normal (%) [4]: 83%
Population Pyknosed Nuclei (%) [4]: 19%
Population Tubulin-Different-Phenotype (%) [4]: 65%
Total Cell Count [4]: 304
Population Apoptotic (%) [5]: 36%
Population Fragmented Nuclei (%) [5]: 8%
Population Healthy Nuclei (%) [5]: 79%
Population Hoechst High Intensity Objects (%) [5]: 4%
Population Membrane Permeable-Phenotype (%) [5]: 0%
Population Mitochondria Different-Phenotype (%) [5]: 50%
Population Mitotic Cells (%) [5]: 63%
Population Normal (%) [5]: 95%
Population Pyknosed Nuclei (%) [5]: 11%
Population Tubulin-Different-Phenotype (%) [5]: 41%
Total Cell Count [5]: 508
Population Apoptotic (%) [6]: 41%
Population Healthy Nuclei (%) [6]: 75%
Population Hoechst High Intensity Objects (%) [6]: 7%
Population Mitochondria Different-Phenotype (%) [6]: 70%
Population Mitotic Cells (%) [6]: 58%
Population Normal (%) [6]: 92%
Population Pyknosed Nuclei (%) [6]: 16%
Population Tubulin-Different-Phenotype (%) [6]: 44%
Total Cell Count [6]: 356
Population Apoptotic (%) [7]: 75%
Population Fragmented Nuclei (%) [7]: 5%
Population Healthy Nuclei (%) [7]: 70%
Population Hoechst High Intensity Objects (%) [7]: 21%
Population Membrane Permeable-Phenotype (%) [7]: 0%
Population Mitochondria Different-Phenotype (%) [7]: 98%
Population Mitotic Cells (%) [7]: 24%
Population Normal (%) [7]: 78%
Population Pyknosed Nuclei (%) [7]: 23%
Population Tubulin-Different-Phenotype (%) [7]: 53%
Total Cell Count [7]: 303
Population Apoptotic (%) [8]: 69%
Population Fragmented Nuclei (%) [8]: 7%
Population Healthy Nuclei (%) [8]: 73%
Population Hoechst High Intensity Objects (%) [8]: 20%
Population Mitochondria Different-Phenotype (%) [8]: 97%
Population Mitotic Cells (%) [8]: 30%
Population Normal (%) [8]: 79%
Population Pyknosed Nuclei (%) [8]: 18%
Population Tubulin-Different-Phenotype (%) [8]: 48%
Total Cell Count [8]: 315
Population Apoptotic (%) [9]: 32%
Population Fragmented Nuclei (%) [9]: 10%
Population Healthy Nuclei (%) [9]: 78%
Population Hoechst High Intensity Objects (%) [9]: 4%
Population Membrane Permeable-Phenotype (%) [9]: 0%
Population Mitochondria Different-Phenotype (%) [9]: 39%
Population Mitotic Cells (%) [9]: 67%
Population Normal (%) [9]: 95%
Population Pyknosed Nuclei (%) [9]: 10%
Population Tubulin-Different-Phenotype (%) [9]: 27%
Total Cell Count [9]: 747
Population Apoptotic (%) [10]: 45%
Population Healthy Nuclei (%) [10]: 76%
Population Hoechst High Intensity Objects (%) [10]: 6%
Population Mitochondria Different-Phenotype (%) [10]: 59%
Population Mitotic Cells (%) [10]: 54%
Population Normal (%) [10]: 93%
Population Pyknosed Nuclei (%) [10]: 13%
Population Tubulin-Different-Phenotype (%) [10]: 31%
Total Cell Count [10]: 471
Population Apoptotic (%) [11]: 76%
Population Fragmented Nuclei (%) [11]: 11%
Population Healthy Nuclei (%) [11]: 73%
Population Hoechst High Intensity Objects (%) [11]: 28%
Population Membrane Permeable-Phenotype (%) [11]: 0%
Population Mitochondria Different-Phenotype (%) [11]: 97%
Population Mitotic Cells (%) [11]: 23%
Population Normal (%) [11]: 71%
Population Pyknosed Nuclei (%) [11]: 14%
Population Tubulin-Different-Phenotype (%) [11]: 67%
Total Cell Count [11]: 365
Population Apoptotic (%) [12]: 56%
Population Fragmented Nuclei (%) [12]: 13%
Population Hoechst High Intensity Objects (%) [12]: 18%
Population Mitochondria Different-Phenotype (%) [12]: 93%
Population Mitotic Cells (%) [12]: 43%
Population Normal (%) [12]: 81%
Population Pyknosed Nuclei (%) [12]: 13%
Population Tubulin-Different-Phenotype (%) [12]: 56%
Total Cell Count [12]: 385
